Measurements: ChEMBL document CHEMBL1137260, “Design and biological evaluation of novel tubulin inhibitors as antimitotic agents using a pharmacophore binding model with tubulin” (J Med Chem, 2006)
pIC50: −log10 of the molar value.

Key:
Huh-7 = assay: Antiproliferative activity against human Huh7 cells after 48 hrs; assay type: functional, cell-based; conditions: Huh-7, 48 h
How it was run: (§1)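 Cells kept in DMEM with 10% FBS/glutamine/antibiotics, 37 °C, 5% CO2; 2 × 10⁴ cells seeded, after 24 h exposed to compounds (0.01–100 µM) for 48 h. Part of the supernatant was removed, CellTiter 96 Aqueous reagent added, 2 h further incubation at 37 °C, absorbance at 490 nm read; IC50 derived. Huh7 is a hepatoma line, 293T renal epithelial.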

HEK-293T = assay: Antiproliferative activity against human 293T cells after 48 hrs; assay type: functional, cell-based; how it was run: as §1
SNU-398 [1] = assay: Cell cycle arrest in SNU398 cells by accumulation at G2/M phase at 5000 nM; assay type: functional, Homo sapiens
How it was run: (§2)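 SNU-398 hepatoma cells (5 × 10⁵) seeded, grown 24 h, then 48 h with compound or carrier alone. Harvested, PBS-washed twice, stained with a cell cycle analysis kit, analysed by flow cytometry; cell cycle phase percentages estimated, G2/M fraction reported.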

SNU-398 [2] = assay: Cell cycle arrest in SNU398 cells by accumulation at G2/M phase at 50 nM; assay type: functional, Homo sapiens; how it was run: as §2
SNU-398 [3] = assay: Cell cycle arrest in SNU398 cells by accumulation at G2/M phase at 500 nM; assay type: functional, Homo sapiens; how it was run: as §2
Tubulin = assay: Inhibition of tubulin polymerization; assay type: protein-complex assay, Homo sapiens
How it was run: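 Tubulin polymerization kit used; components added to wells at 0 °C with 340 nm baselines, then assembly followed at 0 °C and 37 °C and measured turbidimetrically. Compounds tested at 0, 3, 10 and 30 µM; IC50 calculated from the polymerization data.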

| pIC50 (Huh-7) | pIC50 (Tubulin) | Compound | pIC50 (HEK-293T) | Activity (SNU-398 [1]) | Activity (SNU-398 [2]) | Activity (SNU-398 [3]) |
| --- | --- | --- | --- | --- | --- | --- |
| < 4.00 | – | O=C(/C=C/c1cccc2ccccc12)c1ccc(NC(=O)c2cccs2)cc1 | < 4.00 | – | – | – |
| 5.00 | – | O=C(/C=C/c1ccccn1)c1ccc(NC(=O)c2ccco2)cc1 | 5.01 | 46.6% | 36.3% | 36.3% |
| < 4.00 | – | CCOc1ccc(C(C)(C)C(=O)Nc2ccc(C(=O)/C=C/c3ccccn3)cc2)cc1 | < 4.00 | – | – | – |
| 5.08 | 4.70 | CN(C)CC(=O)Nc1ccc(C(=O)/C=C/c2ccccn2)cc1 | 5.09 | 43% | 31.9% | 32.7% |
| 5.02 | 4.80 | CC(=O)Nc1ccc(C(=O)/C=C/c2ccccn2)cc1 | 4.86 | 43.3% | 37.7% | 37.1% |
| 4.84 | < 4.52 | O=C(/C=C/c1ccccn1)c1ccccc1 [WR-190433] | 4.86 | – | – | – |
